Screening data (PubChem)
MLL AF4-AF9 inh = inhibitors of AF4 peptide binding to AF9, primary screen, biochemical, AlphaScreen, biotin-AF4 peptide, FLAG-AF9, single point. Protein AF-9 (Homo sapiens), P42568. 350,000 tested, 0.47% active. inhibition, % at 10 µM;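 active = every replicate reaching a set inhibition limit, whatever the replicate mean, cut at about 25% in these data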;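 also: 0% = plate neutral control median and 100% = total signal loss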
Target sequence (P42568 whole entry, looked up): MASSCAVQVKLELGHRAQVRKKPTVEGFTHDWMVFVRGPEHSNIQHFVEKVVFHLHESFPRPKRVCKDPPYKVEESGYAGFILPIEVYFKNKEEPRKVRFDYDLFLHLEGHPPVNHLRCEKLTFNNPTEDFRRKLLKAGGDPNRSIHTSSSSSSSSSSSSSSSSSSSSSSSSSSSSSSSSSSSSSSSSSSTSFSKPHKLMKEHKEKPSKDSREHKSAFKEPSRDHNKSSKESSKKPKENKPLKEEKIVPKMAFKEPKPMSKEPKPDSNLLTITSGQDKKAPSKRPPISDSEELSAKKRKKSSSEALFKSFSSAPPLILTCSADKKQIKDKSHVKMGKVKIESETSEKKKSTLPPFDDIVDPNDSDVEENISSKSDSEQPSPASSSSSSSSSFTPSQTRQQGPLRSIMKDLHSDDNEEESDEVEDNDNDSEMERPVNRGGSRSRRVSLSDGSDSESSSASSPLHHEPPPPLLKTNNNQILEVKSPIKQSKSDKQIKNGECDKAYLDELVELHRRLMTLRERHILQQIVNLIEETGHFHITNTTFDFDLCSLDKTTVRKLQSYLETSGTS
GSIS activator = GLuc luminescence reporter in INS-1E cells, primary screen for activators of glucose-dependent secretion of insulin. INS-1E GLuc reporter insulin secretion, 2-3 h. 370,000 tested, 0.61% active. AID 743287, 2014. activation, % at 16.6 µM;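 active = lowest replicate activation of at least 40%, so every replicate reaches that level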;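 also: 0% = median of neutral control wells and 100% = median of IBMX positive control wells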
rRNA inh HTS = reduced GFP signal of wild-type E. coli, primary screen, bacterial rRNA inhibitor project, GFP/RFP fluorescence, OD600, single point; E. coli WT GFP vs humanized-ribosome RFP mutants, 24 h; stronger effect = lower value; DMSO median 0, no signal -100; GFP signal change (wild-type ribosome), % (concentration not given with the values); 350,000 tested, 1.6% active;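 active = significant combined selectivity score with lowered wild-type GFP, culture density cut under 30%, mutant RFP and density less affected; inactive = any of these conditions unmet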
RAD52 inh = RAD52 DNA annealing inhibitors, primary screen, biochemical, FRET, single point, set 2. recombinant RAD52 DNA annealing, FRET fluorescence. 360,000 tested, 0.46% active. AID 651710, 2012. inhibition, % at 18.7 µM;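 active = every replicate showing at least 50% inhibition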
RAD54 branch = inhibitors of human RAD54 branch migration, primary screen, biochemical, fluorescence, single point. DNA repair and recombination protein RAD54-like (Homo sapiens), Q92698. RAD54 Holliday junction branch migration, FAM/BHQ fluorescence. inhibition, % at 10.4 µM. 360,000 tested, 0.14% active. AID 602329, 2012;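 active = mean normalized replicate activity at least 40 and at least half of replicates scoring 40 or more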;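 also: 0% = median of neutral control wells and 100% = median of positive control wells; inhibitors cause a drop in the FAM fluorescence signal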
E-selectin induc = E-selectin induction in HUVECs, primary screen, imaging, HUVEC, immunofluorescence imaging, single point | AID 686992, 2013 | normalized: neutral wells 0, TNF-alpha wells 100 | activation, % at 7.58 µM | 260,000 tested, 0.37% active | P16581;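 active = mean E-selectin-positive cell signal at least 10% of the positive control, reached in at least 60% of replicates, without over 20% cell loss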
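Assay system: HUVEC primary endothelial cells. Input: 3,000 HUVEC seeded per well. Doses: one compound dose added by pin transfer. Read-out basis: % PE-positive cells. Benchmarks: TNF-alpha high, DMSO low. Detection: immunofluorescence imaging. Buffer or medium: EGM-2, gelatin.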
* marks the source's active call; other numbers are inactive results. In the library only some 2.6% were active in any assay of this set; here they are far more common.

`Nc1nc(Nc2ccccc2)nc(NCc2ccccc2)c1[N+](=O)[O-]` gave MLL AF4-AF9 inh 2, GSIS activator 12, rRNA inh HTS -15*, RAD52 inh 7 and E-selectin induc 0.
Screening COc1ccc(Cn2c(=O)c3[nH]cnc3n(-c3ccccc3C)c2=O)cc1 returned MLL AF4-AF9 inh -1, GSIS activator 64*, rRNA inh HTS -16 and RAD52 inh -13.
COc1cccc(NC(=O)N[C@@H]2C=C[C@H](CC(=O)N3CCOCC3)O[C@@H]2CO)c1 was read as MLL AF4-AF9 inh -4, GSIS activator 5, rRNA inh HTS 2, RAD52 inh -5 and E-selectin induc 0.
Screening CC1(C)C(=O)N(c2ccccc2)C(=O)c2ccccc21 returned MLL AF4-AF9 inh 0, GSIS activator -3, rRNA inh HTS 10, RAD52 inh -12 and E-selectin induc 52*.
For COc1ccc2c3c(n(C)c2c1)[C@@H](CO)N(CC1CC1)CC31CCN(C(=O)CN(C)C)CC1 the results were MLL AF4-AF9 inh 22, GSIS activator 4, rRNA inh HTS 3, RAD52 inh 73* and E-selectin induc 0.
O=C(Nc1ccc2ccccc2c1)c1cccc2ccccc12 was read as MLL AF4-AF9 inh -1, GSIS activator 71*, rRNA inh HTS 10, RAD52 inh -8, RAD54 branch -5 and E-selectin induc 1.
`CCN(CC)CC(C)(C)C(=O)/C=C/c1ccc(/C=C/C(=O)C(C)(C)CN(CC)CC)cc1` gave MLL AF4-AF9 inh -6, GSIS activator 5, rRNA inh HTS -14*, RAD52 inh 35 and E-selectin induc 0.
Cc1noc(C)c1NC(=O)N(C)C[C@@H]1Oc2ccc(NC(=O)Nc3ccccc3)cc2C(=O)N([C@H](C)CO)C[C@H]1C was read as MLL AF4-AF9 inh -3, GSIS activator 12, rRNA inh HTS -2, RAD52 inh -1 and RAD54 branch 0.
`CN1CCN(C(=O)C[C@H]2CC[C@@H]3[C@H](COc4ccc(NC(=O)C5CCCC5)cc4C(=O)N3C)O2)CC1` gave MLL AF4-AF9 inh 1, GSIS activator -8, rRNA inh HTS 5, RAD52 inh -2 and E-selectin induc 0.
C[C@H]1CN([C@@H](C)CO)S(=O)(=O)c2ccc(C#CC3CC3)cc2O[C@H]1CN(C)C(=O)C1CCCCC1 was read as GSIS activator -13, rRNA inh HTS -2 and E-selectin induc 1.
`CCNC(=O)C[C@@H]1CC[C@@H]2[C@@H](COc3ccc(NC(=O)Cc4cccs4)cc3C(=O)N2C)O1` gave MLL AF4-AF9 inh 0, GSIS activator 6, rRNA inh HTS 3, RAD52 inh -2, RAD54 branch -20 and E-selectin induc 0.
CC(=O)c1sc(-c2ccc(Cl)cc2)cc1N was read as GSIS activator -7, rRNA inh HTS -30*, RAD52 inh -3 and E-selectin induc 3.
Screening CCc1ccc(NC(=O)CC2C(=O)N(c3ccc(C)cc3)C(=O)N2CCc2ccncc2)cc1 (centres undefined) returned MLL AF4-AF9 inh 2, GSIS activator -10, rRNA inh HTS -15 and RAD52 inh -28.
For CO[C@@H]1CN(C)C(=O)c2cc(NC(C)=O)ccc2OC[C@H](C)N(Cc2cccnc2)C[C@@H]1C the results were GSIS activator 2, rRNA inh HTS 2, RAD54 branch -2 and E-selectin induc 1.
Screening COc1ccc(-n2c(-c3ccc(Cl)cc3Cl)n[nH]c2=S)c(OC)c1 returned MLL AF4-AF9 inh -7, GSIS activator 1, rRNA inh HTS -32*, RAD52 inh -11, RAD54 branch 2 and E-selectin induc 0.
For COc1ccccc1S(=O)(=O)N[C@@H]1CC[C@@H](CCn2cc(C3CC3)nn2)O[C@H]1CO the results were MLL AF4-AF9 inh -1, GSIS activator -5, rRNA inh HTS -2, RAD52 inh -3, RAD54 branch 6 and E-selectin induc 0.
Cc1cccc(NC(=S)N2N=CCC2c2ccccc2)c1 (centres undefined) was read as GSIS activator 1, rRNA inh HTS -23*, RAD52 inh -11 and RAD54 branch -3.
CCCOC(=O)c1ccc(Oc2c(-c3ccc(O)cc3O)n[nH]c2C)cc1 was read as RAD54 branch -11.
O=C(Nc1cscc1S(=O)(=O)c1ccccc1)c1ccccc1Cl was read as MLL AF4-AF9 inh 0, GSIS activator 1, rRNA inh HTS -22*, RAD52 inh -16, RAD54 branch 6 and E-selectin induc 1.
C[C@H](O)C#Cc1cnc2c(c1)C(=O)N([C@@H](C)CO)C[C@H](C)[C@@H](CN(C)CC1CCCCC1)O2 was read as MLL AF4-AF9 inh 2, GSIS activator 9, rRNA inh HTS 4, RAD52 inh -15, RAD54 branch 7 and E-selectin induc 0.
CC1CCCN(C(=O)COc2ccc3c(c2)OCO3)C1 (centres undefined) was read as MLL AF4-AF9 inh -1, GSIS activator 11, rRNA inh HTS 4, RAD52 inh 7, RAD54 branch -8 and E-selectin induc 0.
Screening COc1ccc(CCNC(=O)CSc2nccc(=O)[nH]2)cc1OC returned MLL AF4-AF9 inh -2, GSIS activator 14, rRNA inh HTS 18, RAD52 inh -13 and E-selectin induc 0.
